Published values from different studies.
Protocols differ between the studies behind these lines.

O=C(c1ccc(F)cc1)c1c[nH]c2ncc(-c3ccc(N4CCNCC4)cc3)cc12  viability (A549; cell growth or viability, MTT; 10 µM, 48 h): 89.1%
Cc1nc2c(N)nc(=O)[nH]c2n1C(Cc1ccccc1)C(=O)O (centres unmarked)  IC50 (unidentified influenza virus; viral replication; A549, H1N1 PR8; 24 h): 0.52 µM
Nc1ncnc2c([C@@H]3N[C@H](CO)[C@@H](O)[C@H]3O)c[nH]c12  inhibition (unidentified influenza virus; viral replication, inhibitor; MDCK; 29.6 µM): 100%
CC(C)(C)OC(=O)N1CCN(c2ccc(-c3cnc4[nH]cc(C(=O)c5cccc(F)c5)c4c3)cn2)CC1  viability (A549; cell growth or viability, MTT; 10 µM, 48 h): 93.7%
O=C(NCCCNc1c2c(nc3ccccc13)CCCC2)c1ccccc1O  IC50 (ABTS scavenging; 1 h): 27.7 µM
CCOC(=O)C1=C[C@@H](OC(CC)CC)[C@H](NC(C)=O)[C@@H](N)C1  IC50 (unidentified influenza virus; viral replication; A549, H1N1 PR8; 24 h): 0.18 µM
C[C@@H]1[C@H](O)[C@@H](C)/C=C/C=C/C=C/C=C/C=C/C=C/C=C/[C@H](O[C@@H]2O[C@H](C)[C@@H](O)[C@H](N)[C@@H]2O)C[C@@H]2O[C@](O)(C[C@@H](O)C[C@@H](O)[C@H](O)CC[C@@H](O)C[C@@H](O)CC(=O)O[C@H]1C)C[C@H](O)[C@H]2C(=O)O  IC50 (Leishmania donovani; parasite growth; amastigote): 0.21 µg/mL
CCC1(c2ccc(N)cc2)CCC(=O)NC1=O (centres unmarked)  IC50 (PC-3; cell growth or viability, CCK-8; 48 h): > 50 µM
Cc1cc(C(C)(C)C)c(O)c(C(C)(C)C)c1  IC50 (ABTS scavenging, absorbance; 5 min): 0.08 µM
COC(=O)C(Cc1c[nH]c2ccccc12)n1c(C)nc2c(N)nc(=O)[nH]c21 (centres unmarked)  IC50 (unidentified influenza virus; viral replication; A549, H1N1 PR8; 24 h): 0.31 µM
N=C(N)c1ccc(OCCCCCOc2ccc(C(=N)N)cc2)cc1  IC50 (Leishmania donovani; parasite growth, resazurin; 72 h, promastigote): 1 µg/mL
CC(C)=CCC/C(C)=C/COc1cc(O)cc(O)c1C(=O)c1ccccc1  IC50 (ABTS scavenging): 3750 µM
CCOC(=O)c1c(CSc2ccccc2)n(C)c2cc(Br)c(O)c(CN(C)C)c12.Cl.O  MIC50 (Punta Toro virus; cytopathic effect): > 100 µg/mL
O=C(N/N=C1\C(=O)N(Cc2ccccc2)c2ccc(F)cc21)c1cc2ccccc2[nH]1  inhibition (A549; cell growth or viability; 30 µM): 99.1%
Oc1c(Cl)cc(Cl)cc1Sc1cc(Cl)cc(Cl)c1O  inhibition (Betapolyomavirus hominis; viral replication, inhibitor, qPCR; Vero; 30 µM, 5 days): ~70%
CC(C)(C)OC(=O)N1CCN(c2ccc(-c3cnc4[nH]cc(C(=O)c5ccc(F)cc5)c4c3)cc2)CC1  viability (A549; cell growth or viability, MTT; 10 µM, 48 h): 91.5%
C[C@]12CCC(=O)C[C@@H]1CC[C@@H]1[C@@H]2CC[C@@]2(C)[C@H]1CC[C@]2(C)O  IC50 (NIH3T3; cell growth or viability, MTT; 24 h): > 30 µM
